Results collected from several papers.
Protocols differ between the studies behind these lines.
Target: Serine/threonine-protein kinase D2 (PRKD2, Homo sapiens, UniProt Q9BZL6)
Sequence (Q9BZL6 1-878, as in one of the studies): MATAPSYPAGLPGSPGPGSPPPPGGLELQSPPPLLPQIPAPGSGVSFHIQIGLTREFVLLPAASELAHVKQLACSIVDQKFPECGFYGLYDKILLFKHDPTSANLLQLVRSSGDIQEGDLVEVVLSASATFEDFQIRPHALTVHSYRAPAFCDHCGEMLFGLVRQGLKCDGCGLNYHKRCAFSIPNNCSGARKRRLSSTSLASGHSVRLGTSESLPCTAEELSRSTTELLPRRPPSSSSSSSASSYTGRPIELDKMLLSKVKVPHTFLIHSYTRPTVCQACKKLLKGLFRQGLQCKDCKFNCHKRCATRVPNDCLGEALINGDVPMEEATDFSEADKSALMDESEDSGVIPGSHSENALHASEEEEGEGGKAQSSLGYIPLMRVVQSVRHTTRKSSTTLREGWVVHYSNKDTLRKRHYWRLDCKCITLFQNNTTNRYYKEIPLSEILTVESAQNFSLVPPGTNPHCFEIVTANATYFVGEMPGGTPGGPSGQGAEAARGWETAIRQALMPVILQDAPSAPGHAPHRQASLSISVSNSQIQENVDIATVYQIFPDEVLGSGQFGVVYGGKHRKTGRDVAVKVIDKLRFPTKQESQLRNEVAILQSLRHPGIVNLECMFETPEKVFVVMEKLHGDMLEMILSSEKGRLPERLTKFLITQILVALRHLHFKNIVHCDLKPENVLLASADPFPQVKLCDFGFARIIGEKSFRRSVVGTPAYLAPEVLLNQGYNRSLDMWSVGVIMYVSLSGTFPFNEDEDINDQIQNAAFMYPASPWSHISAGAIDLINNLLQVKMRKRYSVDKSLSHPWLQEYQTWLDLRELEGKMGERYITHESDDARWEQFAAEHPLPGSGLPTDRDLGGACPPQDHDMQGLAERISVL

SMILES	test	conditions	remaining binding [%]
O=C(c1ccc(Nc2ncc(Cl)c(-c3ccc(Cl)s3)n2)cc1)N1CCC(N2CCCC2)CC1	binding, competition with immobilised ligand	1 µM	8.7
CC(=O)N1CCC(c2ccc(C(=O)NC(=N)N)cc2C(F)(F)F)CC1	cell-free assay, competition with immobilised ligand	1 µM	100
CC1CCCN1c1nccc(-c2cnn3ncccc23)n1 (stereo not shown)	binding	1 µM	85
C[C@@H](c1ccc(-n2cnc3c(N)ncnc32)cc1)N1CCc2nn(C)c(Cc3ccccc3)c2C1=O	binding, competition with immobilised ligand	0.1 µM	99
CS(=O)(=O)N1CCCC(NC(=O)[C@H](CCC2CCCCC2)NC(=O)c2ccc(CNC(=O)c3cnc4ccccn34)cc2)C1 (stereo partly shown)	cell-free assay, competition with immobilised ligand	0.1 µM	100
O=C(NCCCN1CCOCC1)c1ccc(Nc2ncc(Cl)c(-c3ccc(Cl)s3)n2)cc1	binding, competition with immobilised ligand	1 µM	3.9
CNCc1ccccc1-c1csc([C@H](C)Nc2nc(C)nc3cc(OC)c(OC)cc23)c1	cell-free assay, competition with immobilised ligand	1 µM	99
CNC(=O)[C@@H]1CC[C@@H](n2c(-c3ccc4cnccc4c3)nc3ccc(C(=O)NCc4cccc(C(N)=O)c4)cc32)C1	binding, competition with immobilised ligand	1 µM	90
O=C(c1ccc(Nc2nccc(-c3cc4ccccc4s3)n2)cc1)N1CCC(N2CCCC2)CC1	binding, competition with immobilised ligand	1 µM	48
Cc1cnn2ncc(-c3ccnc(N(C)C)n3)c2c1	binding	1 µM	100
O=C(Nc1c[nH]nc1C(=O)NC1CCNCC1)c1cc(F)cc(F)c1	binding, competition with immobilised ligand	1 µM	100
c1cncc(-c2cccc(Nc3nccc(NC4CCCCC4)n3)c2)c1	binding, competition with immobilised ligand	10 µM	19
F[C@@H]1CCN(c2nccc(-c3cnn4ncccc34)n2)C1	binding	1 µM	100
COc1ncc2cc3ccccc3nc2c1C#N	cell-free assay, competition with immobilised ligand	5 µM	93
N[C@H]1CCN(c2nccc(-c3cnn4ncccc34)n2)C1	binding	1 µM	74
O=C(NCCCC1CCCCC1)c1ccc(CNC(=O)c2cnn(-c3ccccc3)c2C(F)(F)F)cc1	cell-free assay, competition with immobilised ligand	0.1 µM	100
C[C@H]1CCN(c2nccc(-c3cnn4ncccc34)n2)C1	binding	1 µM	82
CCN1CCN(Cc2ccc(C(=O)Nc3ccc(C)c(Oc4ccc5c(c4)CC(=O)N5)c3)cc2C(F)(F)F)CC1	binding, competition with immobilised ligand	1 µM	95
c1cnn2ncc(-c3ccnc(N4CCC45COC5)n3)c2c1	binding	1 µM	89
N#Cc1ccc(Nc2ccc3[nH]c(=O)[nH]c3c2)c(Cl)c1	cell-free assay, competition with immobilised ligand	1 µM	100
CN(c1nccc(-c2cnn3ncccc23)n1)C1CC1	binding	1 µM	99
Cc1nc(N2CC[C@@H](O)C2)ncc1-c1cc(C(F)(F)F)cc2[nH]ncc12	binding, competition with immobilised ligand	1 µM	79
